Source: ChEMBL document CHEMBL1139836, “Development of orally bioavailable and CNS penetrant biphenylaminocyclopropane carboxamide bradykinin B1 receptor antagonists” (J Med Chem, 2007)

How the values were obtained:
B1 bradykinin receptor [1] = biological target: T1, B1 bradykinin receptor (Homo sapiens, UniProt P46663); experiment: Displacement of [3H]des-Arg10 Leu9 kallidin from human bradykinin B1 receptor expressed in CHO cells; type: cell-based
T1 sequence (P46663 whole entry): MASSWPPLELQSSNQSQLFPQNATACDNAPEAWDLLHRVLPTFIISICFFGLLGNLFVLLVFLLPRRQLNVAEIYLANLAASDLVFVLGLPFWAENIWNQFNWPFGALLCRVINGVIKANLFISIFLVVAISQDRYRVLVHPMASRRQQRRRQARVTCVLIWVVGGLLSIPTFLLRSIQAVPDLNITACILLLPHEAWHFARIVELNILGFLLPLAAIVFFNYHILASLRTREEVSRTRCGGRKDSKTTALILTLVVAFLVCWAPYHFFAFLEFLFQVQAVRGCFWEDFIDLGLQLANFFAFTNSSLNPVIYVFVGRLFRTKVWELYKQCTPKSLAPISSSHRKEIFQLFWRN
Method in brief: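 Membranes from CHO cells stably expressing human B1, used at 0.2 mg/mL protein in pH 7.4 HEPES/NaCl/KCl buffer with 100 nM enalaprilat, 140 µg/mL bacitracin and 0.1% BSA. Radioligand 0.2 nM [3H]des-arg10 leu9 kallidin, 2% DMSO final, incubated 60 min at 22 °C, then filtered and counted. Nonspecific binding defined with 1 µM des-arg10 kallidin. Ki values, at least two experiments averaged.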

human MDR1 (P-gp) = experiment: Apparent permeability in LLC-PK1 cells expressing human MDR1; type: ADME, cell-based, Sus scrofa; conditions: pig, LLC-PK1
Method in brief: (§1)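 LLC-PK1 cells expressing human MDR1, grown in M199 with 10% FBS on 96-well filters and used on day 4. Equilibrated 30 min in HBSS with 1 mM HEPES, then test compound at 5 µM. 1 µM verapamil served as P-gp substrate control. Transport in both directions measured in triplicate by LC/MS/MS or scintillation.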

LLC-PK1 = experiment: Ratio of transport from basolateral to apical over apical to basolateral in LLC-PK1 cells expressing human MDR1; type: ADME, cell-based, Sus scrofa; conditions: pig; method in brief: as §1
B2 bradykinin receptor = biological target: T2, B2 bradykinin receptor (Homo sapiens, UniProt P30411); experiment: Inhibition of human bradykinin B2 receptor
T2 sequence (P30411 whole entry): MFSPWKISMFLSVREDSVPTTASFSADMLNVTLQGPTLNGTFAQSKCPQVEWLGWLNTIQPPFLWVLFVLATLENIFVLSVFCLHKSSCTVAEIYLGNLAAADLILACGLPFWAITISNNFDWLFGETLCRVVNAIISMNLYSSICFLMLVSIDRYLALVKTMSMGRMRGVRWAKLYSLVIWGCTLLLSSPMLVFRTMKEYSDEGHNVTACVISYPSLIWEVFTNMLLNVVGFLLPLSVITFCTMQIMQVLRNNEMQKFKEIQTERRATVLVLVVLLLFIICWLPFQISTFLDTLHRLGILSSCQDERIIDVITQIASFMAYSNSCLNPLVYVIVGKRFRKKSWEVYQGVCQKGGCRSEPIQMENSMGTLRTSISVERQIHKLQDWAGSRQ
Method in brief: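 Human B2 receptor expressed in CHO cells, membrane binding with 1 nM [3H]bradykinin, 2% DMSO final, 60 min at 22 °C, then filtered and counted. Nonspecific binding defined with 1 µM bradykinin. Ki reported.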

[2] = Lipophilicity, Log P of the compound; type: physicochemical; conditions: octanol/water
[3] = Oral bioavailability in Sprague-Dawley rat at 10 mg/kg, po and 2 mg/kg, iv; type: ADME, organism-based; conditions: in vivo
Method in brief: (§2)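 Sprague-Dawley rats, n = 3, dosed orally at 10 mg/kg and iv at 2 mg/kg. F% from oral versus iv exposure; half-life in hours, clearance in mL/min/kg.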

[4] = Half life in Sprague-Dawley rat at 10 mg/kg, po and 2 mg/kg, iv; type: ADME, organism-based; conditions: in vivo; method in brief: as §2
[5] = Clearance in Sprague-Dawley rat at 10 mg/kg, po and 2 mg/kg, iv; type: ADME, organism-based; conditions: in vivo; method in brief: as §2
[6] = Stability in dog liver microsomes; type: ADME, Canis lupus familiaris, Microsome
Liver microsomes [7] = experiment: Stability in rat liver microsomes; type: ADME, Microsome
[8] = Oral bioavailability in rhesus monkey at 3 mg/kg, po and 1 mg/kg, iv; type: ADME, organism-based, Macaca mulatta; conditions: in vivo
Method in brief: (§3)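 Rhesus monkeys, n = 2, dosed orally at 3 mg/kg and iv at 1 mg/kg. F%, half-life in hours, clearance in mL/min/kg.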

[9] = Clearance in Mongrel dog at 3 mg/kg, po and 1 mg/kg, iv; type: ADME, organism-based, Canis lupus familiaris; conditions: in vivo
Method in brief: (§4)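 Mongrel dogs, n = 2, dosed orally at 3 mg/kg and iv at 1 mg/kg. F%, half-life in hours, clearance in mL/min/kg.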

[10] = Stability in monkey liver microsomes; type: ADME, Macaca mulatta, Microsome; conditions: rhesus monkey
[11] = Half life in Mongrel dog at 3 mg/kg, po and 1 mg/kg, iv; type: ADME, organism-based, Canis lupus familiaris; conditions: in vivo; method in brief: as §4
[12] = Clearance in rhesus monkey at 3 mg/kg, po and 1 mg/kg, iv; type: ADME, organism-based, Macaca mulatta; conditions: in vivo; method in brief: as §3
[13] = Oral bioavailability in Mongrel dog at 3 mg/kg, po and 1 mg/kg, iv; type: ADME, organism-based, Canis lupus familiaris; conditions: in vivo; method in brief: as §4
B1 bradykinin receptor [14] = biological target: T1, B1 bradykinin receptor; experiment: Activity at human bradykinin B1 receptor assessed as inhibition of Des-arg kallidin-induced increase of cytosolic calcium in CHO cells by FLIPR; type: functional, cell-based
Method in brief: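 CHO cells stably expressing human B1 receptor, seeded 25 000/well and grown overnight at 37 °C, then loaded 60 min at 37 °C with 4 µM fluo-3 AM and 1 mM probenecid. Antagonist added 2 min before 3 nM des-arg10 kallidin, run at 37 °C. At least eight concentrations per curve give IC50. At least two experiments averaged.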

[15] = Stability in rat hepatocytes; type: ADME, cell-based, Hepatocyte
[16] = Half life in rhesus monkey at 3 mg/kg, po and 1 mg/kg, iv; type: ADME, organism-based, Macaca mulatta; conditions: in vivo; method in brief: as §3
[17] = Stability in human hepatocytes; type: ADME, cell-based, Hepatocyte
Liver microsomes [18] = experiment: Stability in human liver microsomes; type: ADME, Microsome

SMILES | Ki (B1 bradykinin receptor [1]) | Papp (human MDR1 (P-gp)) | Ratio (LLC-PK1) | IC50 (B2 bradykinin receptor) | bioavailability [3] | half-life [4] | clearance [5] | also measured
COC(=O)c1c(F)cccc1-c1ccc([C@@H](C)NC(=O)C2(NC(=O)C(F)(F)Cl)CC2)c(F)c1 | 0.81 nM | 34 ×10⁻⁶ cm/s | 2.5 | – | – | – | – | –
COC(=O)c1c(F)cccc1-c1ccc(CNC(=O)C2(NC(=O)C(F)Cl)CC2)c(F)c1 (configuration not stated) | 2.8 nM | – | – | > 10000 nM | – | – | – | –
COC(=O)c1c(F)cccc1-c1ccc(CNC(=O)C2(NC(=O)C(F)(F)Cl)CC2)c(F)c1 | 2.5 nM | 29 ×10⁻⁶ cm/s | 2.8 | > 10000 nM | – | – | – | –
C[C@@H](NC(=O)C1(NC(=O)C(F)(F)F)CC1)c1ccc(-c2cccc(F)c2-c2nnnn2C)cc1F | 62.5 nM | 19 ×10⁻⁶ cm/s | 15.5 | – | – | – | – | –
COC(=O)c1c(F)cccc1-c1ccc(CNC(=O)C2(NC(=O)C(Cl)Cl)CC2)c(F)c1 | 0.54 nM | 21 ×10⁻⁶ cm/s | 2.8 | > 10000 nM | – | – | – | logP [2]: 2.8
C[C@@H](NC(=O)C1(NC(=O)C(F)(F)F)CC1)c1ccc(-c2cccc(Cl)c2-c2nnn(C)n2)cc1F | 0.66 nM | – | – | – | 50% | 0.7 h | 12 mL/min/kg | –
COC(=O)c1c(F)cccc1-c1ccc(CNC(=O)C2(NC(=O)C(F)F)CC2)c(F)c1 | 13.5 nM | 33 ×10⁻⁶ cm/s | 3.4 | > 10000 nM | – | – | – | logP [2]: 2.4
COC(=O)c1c(F)cccc1-c1ccc([C@@H](C)NC(=O)C2(NC(=O)CC(F)(F)F)CC2)c(F)c1 | 0.13 nM | 25 ×10⁻⁶ cm/s | 8.6 | – | 14% | 1.44 h | 25 mL/min/kg | –
COC(=O)c1c(F)cccc1-c1ccc([C@@H](C)NC(=O)C2(NC(=O)C(F)(F)F)CC2)c(F)c1 | 0.57 nM | 28 ×10⁻⁶ cm/s | 2.3 | – | 21% | 0.5 h | 42 mL/min/kg | Stability [6]: Stable; Stability (Liver microsomes [7]): Stable; bioavailability [8]: 2%; clearance [9]: 21 mL/min/kg; Stability [10]: Stable; half-life [11]: 1.7 h; clearance [12]: 28 mL/min/kg; bioavailability [13]: 5%; IC50 (B1 bradykinin receptor [14]): 1.9 nM; Stability [15]: Stable; half-life [16]: 2.2 h; Stability [17]: Stable; Stability (Liver microsomes [18]): Stable
COC(=O)c1ccccc1-c1ccc([C@@H](C)NC(=O)C2(NC(=O)C(F)(F)F)CC2)c(F)c1 | 10.3 nM | 34 ×10⁻⁶ cm/s | 2.2 | – | – | – | – | –
COC(=O)c1c(F)cccc1-c1ccc(CNC(=O)C2(NC(=O)C(F)(F)F)CC2)c(F)c1 | 1.47 nM | 23 ×10⁻⁶ cm/s | 4.1 | > 10000 nM | – | – | – | logP [2]: 2.7
Cc1noc(-c2c(F)cccc2-c2ccc([C@@H](C)NC(=O)C3(NC(=O)C(F)(F)F)CC3)c(F)c2)n1 | 0.51 nM | 37 ×10⁻⁶ cm/s | 5.6 | – | 27% | 0.35 h | 28 mL/min/kg | bioavailability [8]: 22%; clearance [9]: 6 mL/min/kg; half-life [11]: 3.9 h; clearance [12]: 15 mL/min/kg; bioavailability [13]: 35%; IC50 (B1 bradykinin receptor [14]): 0.89 nM; half-life [16]: 2.9 h
